Results from publication PMC5955861 (Oncogene, 2018).
Where two headings read alike, the source gives them in different places.

Legend:
[1] = system: MV-4-11B AML cells; experiment: disseminated AML xenograft efficacy study; type: in vivo, CIEA-NOG mice; conditions: MV-4-11B i.v. engrafted
[2] = system: Toledo; experiment: alamarBlue cell proliferation assay; type: cell-based; conditions: Homo sapiens
Method in brief: (§1)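 Cell lines from ATCC or DSMZ were cultured per supplier's instructions and STR-authenticated. MV-4-11B is a clone of MV-4-11 carrying heterozygous TP53 c.742C>T (p.R248W). Cells were exposed to test compound in 96-well format, and viability was read after incubation with alamarBlue.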

[3] = system: HuT78; experiment: alamarBlue cell proliferation assay; type: cell-based; conditions: Homo sapiens
Method in brief: (§2)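 Leukemia, lymphoma and myeloma lines (from ATCC or DSMZ, grown per supplier instructions, STR-authenticated; GFP-labelled sublines where stated) were incubated with test compound in 96-well flat-bottom plates. Viability was read by alamarBlue conversion, and EC50 was taken from the concentration-response.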

[4] = system: DERL-2; experiment: alamarBlue cell proliferation assay; type: cell-based; conditions: T-cell
Method in brief: as §2

[5] = system: MOLM-1; experiment: alamarBlue cell proliferation assay; type: cell-based
Method in brief: as §2

[6] = system: SR-786; experiment: alamarBlue cell proliferation assay; type: cell-based
Method in brief: as §2

[7] = system: MOLT-4; experiment: alamarBlue cell proliferation assay; type: cell-based; conditions: Homo sapiens
Method in brief: as §2

[8] = system: HL-60; experiment: alamarBlue cell proliferation assay; type: cell-based; conditions: Homo sapiens
Method in brief: as §2

[9] = system: OPM-2 GFP; experiment: alamarBlue cell proliferation assay; type: cell-based; conditions: Homo sapiens
Method in brief: as §2

[10] = system: OCI-Ly7; experiment: alamarBlue cell proliferation assay; type: cell-based; conditions: Homo sapiens
Method in brief: as §2

[11] = system: Pfeiffer; experiment: alamarBlue cell proliferation assay; type: cell-based; conditions: Homo sapiens
Method in brief: as §2

[12] = system: CCRF-CEM; experiment: alamarBlue cell proliferation assay; type: cell-based; conditions: Homo sapiens
Method in brief: as §2

[13] = system: J.RT3-T3.5; experiment: alamarBlue cell proliferation assay; type: cell-based; conditions: Homo sapiens
Method in brief: as §2

[14] = system: SU-DHL4; experiment: alamarBlue cell proliferation assay; type: cell-based; conditions: Homo sapiens, SU-DHL-4
Method in brief: as §2

[15] = biological target: BRD2/3/4 and BRDT; experiment: BROMOscan ligand-binding site-directed competition assay
[16] = system: U266 B1; experiment: alamarBlue cell proliferation assay; type: cell-based; conditions: Homo sapiens, U-266
Method in brief: as §1

[17] = system: OCI-Ly18; experiment: alamarBlue cell proliferation assay; type: cell-based; conditions: Homo sapiens
Method in brief: as §2

[18] = system: OCI-Ly3; experiment: alamarBlue cell proliferation assay; type: cell-based; conditions: Homo sapiens
Method in brief: as §2

[19] = system: hematological cell lines; experiment: alamarBlue cell proliferation assay, panel of hematological cell lines; type: cell-based
Method in brief: as §1

[20] = system: p-Ser2 POL-II in MV-4-11B cells; experiment: p-Ser2 POL-II custom MSD assay; type: cell-based; conditions: 35 nM BI 894999, 2 h
Method in brief: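 MV-4-11B cells were treated for 2 h with single agents or their combination. Phospho-Ser2 RNA Pol II was quantified with a custom Meso Scale Discovery multi-array assay.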

[21] = system: SU-DHL2; experiment: alamarBlue cell proliferation assay; type: cell-based; conditions: Homo sapiens, SU-DHL-2
Method in brief: as §2

[22] = system: RC-K8; experiment: alamarBlue cell proliferation assay; type: cell-based; conditions: Homo sapiens, RCK8
Method in brief: as §2

[23] = system: MM primary patient samples; experiment: proliferation of ex vivo-treated primary patient samples; type: cell-based; conditions: Homo sapiens
[24] = system: RI-1; experiment: alamarBlue cell proliferation assay; type: cell-based
Method in brief: as §2

[25] = system: MM.1R; experiment: alamarBlue cell proliferation assay; type: cell-based
Method in brief: as §2

[26] = system: NCI-H929; experiment: alamarBlue cell proliferation assay; type: cell-based; conditions: Homo sapiens
Method in brief: as §2

[27] = system: Hexim1 mRNA; experiment: Hexim1 mRNA in blood of xenograft bearing mice; type: in vivo; conditions: 24 h after dosing; MV-4-11B xenograft bearing mice
Method in brief: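 Mice bearing subcutaneous MV-4-11B xenografts were dosed daily with vehicle or test compound at 2, 4 or 12 mg/kg, and blood was collected on the indicated treatment days. Total RNA was isolated with TRI reagent, and 500 ng was reverse-transcribed. Hexim1 transcript was quantified by SYBR Green qRT-PCR.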

[28] = system: AMO-1; experiment: alamarBlue cell proliferation assay; type: cell-based; conditions: Homo sapiens, AMO1
Method in brief: as §2

[29] = system: AML primary patient samples; experiment: proliferation of ex vivo-treated primary patient samples; type: cell-based; conditions: Homo sapiens
[30] = system: JEKO-1; experiment: alamarBlue cell proliferation assay; type: cell-based; conditions: Homo sapiens
Method in brief: as §2

[31] = system: KG-1; experiment: alamarBlue cell proliferation assay; type: cell-based; conditions: Homo sapiens
Method in brief: as §2

[32] = system: MV-4-11B; experiment: alamarBlue cell proliferation assay; type: cell-based, human; conditions: Homo sapiens
Method in brief: as §1

[33] = system: RPMI 8226; experiment: alamarBlue cell proliferation assay; type: cell-based; conditions: Homo sapiens
Method in brief: as §2

[34] = system: MV-4-11B GFP; experiment: alamarBlue cell proliferation assay; type: cell-based
Method in brief: as §2

Compound: CNc1nc(-c2nc3ccc(N4CCN(C)CC4)cc3n2Cc2ccccc2)cn2c(C)nnc12 [BI 894999]
- survival prolongation ([1]; daily oral 2 mg/kg): 29.5 days
- tumor growth inhibition (TGI) ([1]; daily oral 2 mg/kg): 96%
- survival prolongation ([1]; daily oral 4 mg/kg): 52 days
- tumor growth inhibition (TGI) ([1]; daily oral 4 mg/kg): 99%
- EC50 [2]: 6 ± 1.1 nM
- EC50 [3]: 7.1 ± 3.7 nM
- EC50 [4]: 10.6 ± 9.5 nM
- EC50 [5]: 53.4 ± 34.8 nM
- EC50 [6]: 77.3 ± 17.3 nM
- EC50 [7]: 40.7 ± 28.7 nM
- EC50 [8]: 2.7 ± 0.1 nM
- EC50 [9]: 12 nM
- EC50 [10]: 14.2 ± 6.4 nM
- EC50 [11]: 10.7 ± 2.7 nM
- EC50 [12]: 175 ± 58 nM
- EC50 [13]: 11 ± 4 nM
- EC50 [14]: 13.3 ± 4.5 nM
- Kd ([15]; BRD2/3/4 and BRDT, 24 bromodomains tested): 0.49 to 1.6 nM
- selectivity vs. BRD4-BD1 ([15]; other bromodomains of the panel (n = 24) vs. BRD4-BD1): ≥ 200 fold
- EC50 [16]: 14.3 ± 7.4 nM
- EC50 [17]: 5.6 ± 0.9 nM
- EC50 [18]: 8.2 ± 2.3 nM
- EC50 [19]: < 10 nM
- EC50 ([19]; Homo sapiens, K562): < 100 nM
- increased potency compared to OTX-015 ([19]; on cell lines): 10–20 fold
- p-Ser2 POL-II levels [20]: ~ 86 % of control
- EC50 [21]: 10.7 ± 3.2 nM
- EC50 [22]: 7.8 ± 0.9 nM
- EC50 ([23]; read-out: BI 894999 EC50, MM Patient 1): 52 nM
- EC50 ([23]; read-out: BI 894999 EC50, MM Patient 2): 15 nM
- EC50 ([23]; read-out: BI 894999 EC50, MM Patient 3): 7 nM
- EC50 ([23]; read-out: BI 894999 EC50, MM Patient 4): > 2000 nM
- EC50 ([23]; read-out: BI 894999 EC50, MM Patient 5): 500 nM
- EC50 ([23]; read-out: BI 894999 EC50, MM Patient 6): 421 nM
- EC50 ([23]; read-out: BI 894999 EC50, MM Patient 7): 54 nM
- EC50 ([23]; read-out: BI 894999 EC50, MM Patient 8): 3 nM
- EC50 ([23]; read-out: BI 894999 EC50, MM Patient 9): 21 nM
- EC50 ([23]; read-out: BI 894999 EC50, MM Patient 10): 1 nM
- EC50 ([23]; read-out: BI 894999 EC50, MM Patient 11): 57 nM
- EC50 ([23]; read-out: BI 894999 EC50, MM Patient 12): 1360 nM
- EC50 ([23]; read-out: BI 894999 EC50, MM Patient 13): 2 nM
- EC50 ([23]; read-out: BI 894999 EC50, MM Patient 14): 275 nM
- EC50 ([23]; read-out: BI 894999 EC50, MM Patient 15): 352 nM
- EC50 [24]: 6.2 ± 1.9 nM
- EC50 [25]: 2.5 ± 2.1 nM
- EC50 [26]: 3.6 ± 2 nM
- Hexim1 levels in blood [27]: back to baseline
- EC50 [28]: 28 ± 15 nM
- EC50 ([29]; 16/20 AML patient samples): < 10 nM
- EC50 ([29]; read-out: BI 894999 EC50, AML Patient 1, risk group Intermediate): 4 nM
- EC50 ([29]; read-out: BI 894999 EC50, AML Patient 2, risk group Intermediate): < 1 nM
- EC50 ([29]; read-out: BI 894999 EC50, AML Patient 3, risk group Intermediate): 5 nM
- EC50 ([29]; read-out: BI 894999 EC50, AML Patient 4, risk group High): 1080 nM
- EC50 ([29]; read-out: BI 894999 EC50, AML Patient 5, risk group High): 89 nM
- EC50 ([29]; read-out: BI 894999 EC50, AML Patient 6, risk group Intermediate): 2 nM
- EC50 ([29]; read-out: BI 894999 EC50, AML Patient 7, risk group Intermediate): 12 nM
- EC50 ([29]; read-out: BI 894999 EC50, AML Patient 8, risk group High): 2 nM
- EC50 ([29]; read-out: BI 894999 EC50, AML Patient 9, risk group Intermediate): 5 nM
- EC50 ([29]; read-out: BI 894999 EC50, AML Patient 10, risk group High): < 1 nM
- EC50 ([29]; read-out: BI 894999 EC50, AML Patient 11, risk group High): 18 nM
- EC50 ([29]; read-out: BI 894999 EC50, AML Patient 12, risk group Intermediate): 4 nM
- EC50 ([29]; read-out: BI 894999 EC50, AML Patient 13, risk group Intermediate): < 1 nM
- EC50 ([29]; read-out: BI 894999 EC50, AML Patient 14): < 1 nM
- EC50 ([29]; read-out: BI 894999 EC50, AML Patient 15, risk group Intermediate): 1 nM
- EC50 ([29]; read-out: BI 894999 EC50, AML Patient 16): < 1 nM
- EC50 ([29]; read-out: BI 894999 EC50, AML Patient 17, risk group High): < 1 nM
- EC50 ([29]; read-out: BI 894999 EC50, AML Patient 18, risk group Intermediate): < 1 nM
- EC50 ([29]; read-out: BI 894999 EC50, AML Patient 19, risk group Intermediate): < 1 nM
- EC50 ([29]; read-out: BI 894999 EC50, AML Patient 20, risk group Intermediate): < 1 nM
- EC50 [30]: 7.9 ± 2.1 nM
- EC50 [31]: 6.2 ± 2.2 nM
- EC50 [32]: 6.8 ± 4 nM
- EC50 ([32]; read-out: anti-proliferative EC50): 10 nM
- EC50 [33]: 25 ± 9 nM
- EC50 [34]: 2.9 ± 0.9 nM
